The values below come from ChEMBL document CHEMBL4346697, “Probing structural requirements for human topoisomerase I inhibition by a novel N1-Biphenyl fluoroquinolone” (Eur J Med Chem, 2019).

Test [1] has as its target T1, DNA topoisomerase 1 (Homo sapiens) (UniProt P11387).
T1 sequence (whole entry): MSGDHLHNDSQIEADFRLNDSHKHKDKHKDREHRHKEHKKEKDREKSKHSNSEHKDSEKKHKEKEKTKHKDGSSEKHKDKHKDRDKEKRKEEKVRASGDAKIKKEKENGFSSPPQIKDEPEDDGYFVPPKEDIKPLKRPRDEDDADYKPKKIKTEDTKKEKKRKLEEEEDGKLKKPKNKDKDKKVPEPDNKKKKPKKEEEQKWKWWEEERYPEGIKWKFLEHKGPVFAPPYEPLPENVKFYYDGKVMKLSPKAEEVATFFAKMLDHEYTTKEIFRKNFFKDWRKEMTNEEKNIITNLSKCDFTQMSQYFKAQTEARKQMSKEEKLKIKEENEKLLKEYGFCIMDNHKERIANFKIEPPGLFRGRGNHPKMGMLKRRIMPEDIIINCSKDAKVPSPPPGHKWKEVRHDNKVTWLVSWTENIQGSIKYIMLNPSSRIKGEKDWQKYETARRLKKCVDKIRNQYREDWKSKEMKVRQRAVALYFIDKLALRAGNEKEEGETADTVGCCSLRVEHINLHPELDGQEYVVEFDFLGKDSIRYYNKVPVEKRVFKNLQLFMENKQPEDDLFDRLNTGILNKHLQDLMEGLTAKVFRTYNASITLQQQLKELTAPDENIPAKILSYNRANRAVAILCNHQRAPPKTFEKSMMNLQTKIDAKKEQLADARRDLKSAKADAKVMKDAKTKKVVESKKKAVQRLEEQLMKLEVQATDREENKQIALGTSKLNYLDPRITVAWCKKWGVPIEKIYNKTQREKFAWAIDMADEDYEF
Nature of the test: Inhibition of human topoisomerase 1 at 200 uM using supercoiled pBR322 plasmid DNA as substrate after 15 mins by ethidium bromide staining based agarose gel electrophoresis method relative to control. The procedure, abridged: (§1)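 hTopo I (1 unit) relaxed 0.3 μg supercoiled plasmid in 50 mM Tris-HCl pH 7.5, 100 mM NaCl, 10 mM MgCl2, 1 mM DTT, 50 μg/ml BSA with varied compound concentrations, at 37°C for 15 min.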

For a further test, the target named is T2, DNA topoisomerase 1 (Homo sapiens, UniProt P11387).
T2 sequence (P11387 whole entry): T1 sequence (whole entry)
Put plainly: Inhibition of human topoisomerase 1 using supercoiled pBR322 plasmid DNA as substrate after 15 mins by ethidium bromide staining based agarose gel electrophoresis method. In short, it runs like this: as §1

Test [2] relates to Panel NCI-60 (60 carcinoma cell lines). Nature of the test: Antiproliferative activity against human NCI60 cells. In kind it is functional.
A short description of test [3]: Binding affinity to d(CCTTACGTGCATAGTCATTCATGACCG) dsDNA (unknown origin) assessed as bathochromic shift at 25 uM by fluorescence spectra analysis. The procedure, abridged: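 The 27-bp duplex was made by annealing complementary strands 1:1 at 95°C for 2 min, then cooling to room temperature. Compound at 25 μM, with dsDNA at 0–200 μM, in 10 mM Tris-HCl pH 7.4 at room temperature; DMSO ≤5% final. Spectra and intensity were read after blank subtraction, normalized to the no-DNA signal; technical replicates, n=3.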

In another test the test system is Calf thymus DNA. Nature of the test: Binding affinity to calf thymus DNA assessed as bathochromic shift at 25 uM by fluorescence spectra analysis. In kind it is nucleic-acid assay. The settings on record: Bos taurus. The procedure, abridged:
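Compound at 25 μM, with calf thymus DNA at 0 or 400 μM, in 10 mM Tris-HCl pH 7.4 at room temperature; final DMSO ≤5%. Emission spectra were recorded from 320–600 nm to look for a bathochromic shift. DNA was dissolved in the same buffer, checked by A260/A280 (1.8–1.9) and quantified at 260 nm (ε 6600 M−1 cm−1 per nucleotide).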

Activity calls are given as the source filed them. No cut-off for these calls is given here.

As usually defined, the inhibition is how much of the control response was suppressed. The term IC50 denotes the concentration that gives 50% inhibition. As to `COc1c(N2CC[C@@H](CO)C2)c(F)cc2c(=O)c(C(=O)O)cn(Cc3ccc(-c4ccccc4)cc3)c12`, the inhibition in test [1] amounted to 10%. Besides, the IC50 against DNA topoisomerase 1 was above 200 µM.

Molecule `O=C(O)c1cn(Cc2ccc(-c3ccccc3)cc2)c2cc(NC[C@H]3CCNC3)c(F)cc2c1=O` had an IC50 on DNA topoisomerase 1 of 100 µM.

In turn, `CNC[C@@H]1CCN(c2cc3c(cc2F)c(=O)c(C(=O)O)cn3Cc2ccc(-n3cccn3)cc2)C1` returned an inhibition in test [1] of 10%. The molecule also had an IC50 at DNA topoisomerase 1 above 200 µM.

At DNA topoisomerase 1, `NCCNc1cc2c(cc1F)c(=O)c(C(=O)O)cn2Cc1ccc(-c2ccccc2)cc1` displayed an IC50 of 72.8 µM.

Take `NC[C@@H]1CCN(c2ccc3c(=O)c(C(=O)O)cn(Cc4ccc(-c5ccccc5)cc4)c3c2)C1`: the midpoint of inhibition against DNA topoisomerase 1, the IC50, lay at 61.2 µM.

Consider `COc1c(F)c(F)cc2c(=O)c(C(=O)O)cn(Cc3ccc(-c4ccccc4)cc3)c12`, for which the inhibition entry in test [1] was “inactive”.

Regarding `CN[C@@H]1CCN(c2cc3c(cc2F)c(=O)c(C(=O)O)cn3Cc2ccc(-c3ccccc3)cc2)C1`, the IC50 against DNA topoisomerase 1 worked out at 34.8 µM.

As for `CNCCCCNc1cc2c(cc1F)c(=O)c(C(=O)O)cn2Cc1ccc(-c2ccccc2)cc1`, the IC50 at DNA topoisomerase 1 was determined as 88.3 µM.

For `CNC(=O)c1cn(Cc2ccc(-c3ccccc3)cc2)c2c(OC)c(NC)c(F)cc2c1=O`, in test [1], the inhibition entry is “inactive”.

On DNA topoisomerase 1, `COc1c(N2CC[C@@H](N)C2)c(F)cc2c(=O)c(C(=O)O)cn(Cc3ccc(-c4ccccc4)cc3)c12` returned an IC50 of 92.2 µM.

By GI50 is commonly meant the concentration giving 50% growth inhibition. Read a low GI50 as more potent growth inhibition. With `COc1c(N2CC[C@@H](CN)C2)c(F)cc2c(=O)c(C(=O)O)cn(Cc3ccc4ccccc4c3)c12`, it took 3.1 µM to inhibit growth in test [2] by half (GI50).

`CNC[C@@H]1CCN(c2cc3c(cc2F)c(=O)c(C(=O)O)cn3Cc2ccc(-c3ccccc3)cc2)C1`: at DNA topoisomerase 1, the IC50 is 168 µM.

`COc1c(N2CC[C@@H](CN)C2)c(F)cc2c(=O)c(C(=O)O)cn(Cc3ccc(-c4ccc(F)cc4)cc3)c12` gave an IC50 on DNA topoisomerase 1 of 60.9 µM. Compared with the last molecule, the IC50 is about 2.8-fold lower.

With `COc1c(NCCN)c(F)cc2c(=O)c(C(=O)O)cn(Cc3ccc(-c4ccccc4)cc3)c12`, in test [1], the inhibition was determined as 10%. The same molecule showed an IC50 at DNA topoisomerase 1 above 200 µM.

For the molecule `CNCCCNc1c(F)cc2c(=O)c(C(=O)O)cn(Cc3ccc(-c4ccccc4)cc3)c2c1OC`, the midpoint of inhibition at DNA topoisomerase 1, the IC50, lay at 101 µM.

`CNCCNc1c(F)cc2c(=O)c(C(=O)O)cn(Cc3ccc(-c4ccccc4)cc3)c2c1OC` registered an inhibition in test [1] of 10%. The same molecule gave a 50% inhibitory concentration (IC50) at DNA topoisomerase 1 above 200 µM.

On to `NC[C@@H]1CCN(c2cc3c(cc2F)c(=O)c(C(=O)O)cn3Cc2cc(-c3ccccc3)no2)C1`, for which the midpoint of inhibition on DNA topoisomerase 1, the IC50, lay at 58.3 µM.

As for `CNC(=O)c1cn(Cc2ccc(-c3ccccc3)cc2)c2c(OC)c(N3CC[C@@H](CN)C3)c(F)cc2c1=O`, on DNA topoisomerase 1, the IC50 came out at 82.1 µM.

`COc1c(N2CC[C@@H](CN)C2)c(F)cc2c(=O)c(C(=O)O)cn(Cc3ccc(-n4cccn4)cc3)c12` returned an inhibition in test [1] of 10%. Besides, on DNA topoisomerase 1, the IC50 was above 200 µM.

As for `O=C(O)c1cn(Cc2ccc(-n3cccn3)cc2)c2cc(NC[C@@H]3CCNC3)c(F)cc2c1=O`, in test [1], the inhibition was 10%.

In the case of `COc1c(N2CC[C@@H](C(N)=O)C2)c(F)cc2c(=O)c(C(=O)O)cn(Cc3ccc(-c4ccccc4)cc3)c12`, in test [1], the inhibition amounted to 10%. At DNA topoisomerase 1, this molecule registered an IC50 above 200 µM.

For the molecule `O=C(O)c1cn(Cc2ccc(-c3ccccc3)cc2)c2cc(NC[C@@H]3CCNC3)c(F)cc2c1=O`, inhibition at DNA topoisomerase 1 was half-maximal at 104 µM (IC50).

The molecule `COc1c(N2CC[C@@H](CN)C2)c(F)cc2c(=O)c(C(=O)O)cn(Cc3cc(-c4ccccc4)no3)c12` displayed an IC50 against DNA topoisomerase 1 of 178 µM.

Take `O=C(O)c1cn(Cc2ccc(-n3cccn3)cc2)c2cc(N3C[C@H]4CCNC[C@H]4C3)c(F)cc2c1=O`: at DNA topoisomerase 1, the IC50 came out at 31.3 µM.

With `CNCCNc1cc2c(cc1F)c(=O)c(C(=O)O)cn2Cc1ccc(-c2ccccc2)cc1`, the inhibition in test [1] is 10%. In addition, the concentration for half-maximal inhibition (IC50) at DNA topoisomerase 1 was above 200 µM.

Molecule `COc1c(N2CC[C@@H](N)C2)c(F)cc2c(=O)c(C(=O)O)cn(Cc3ccc(-c4ccc(F)cc4)cc3)c12` yielded an IC50 against DNA topoisomerase 1 of 58.6 µM.

On DNA topoisomerase 1, `NC[C@@H]1CCN(c2cc3c(cc2F)c(=O)c(C(=O)O)cn3Cc2ccc(-n3cccn3)cc2)C1` registered an IC50 of 91.6 µM.

Consider `NC[C@@H]1CCN(c2ccc3c(=O)c(C(=O)O)cn(Cc4ccc(-n5cccn5)cc4)c3c2)C1`, for which the IC50 against DNA topoisomerase 1 was 61 µM. Compared with the last molecule, the IC50 is about 1.5-fold lower.

Consider `CNC[C@@H]1CCN(c2c(F)cc3c(=O)c(C(=O)O)cn(Cc4ccc(-c5ccccc5)cc4)c3c2OC)C1`, for which the IC50 against DNA topoisomerase 1 stood at 155 µM.

In the case of `NC[C@@H]1CCN(c2cc3c(cc2F)c(=O)c(C(=O)O)cn3Cc2nc(-c3ccncc3)no2)C1`, the inhibition in test [1] worked out at 10%. The same molecule displayed an IC50 against DNA topoisomerase 1 above 200 µM.

In the case of `O=C(O)c1cn(Cc2ccc(-c3ccccc3)cc2)c2cc(N3CC4CNCC4C3)c(F)cc2c1=O` (centres undefined), 33.3 µM corresponded to half-maximal inhibition at DNA topoisomerase 1 (IC50).

In turn, `O=C(O)c1cn(Cc2ccc(-n3cccn3)cc2)c2cc(NC[C@H]3CCNC3)c(F)cc2c1=O` displayed a 50% inhibitory concentration (IC50) on DNA topoisomerase 1 of 187 µM.

With `N[C@@H]1CCN(c2cc3c(cc2F)c(=O)c(C(=O)O)cn3Cc2ccc(-c3ccccc3)cc2)C1`, on DNA topoisomerase 1, the IC50 worked out at 63.6 µM.

In the case of `O=C(O)c1cn(Cc2ccc(-c3ccccc3)cc2)c2cc(N3C[C@H]4CCNC[C@H]4C3)c(F)cc2c1=O`, on DNA topoisomerase 1, the IC50 is 61 µM.

Consider `COc1c(N2CC[C@@H](CN)C2)c(F)cc2c(=O)c(C(=O)NO)cn(Cc3ccc(-c4ccccc4)cc3)c12`, for which the IC50 on DNA topoisomerase 1 stood at 35.9 µM.

In the case of `NC[C@@H]1CCN(c2cc3c(cc2F)c(=O)c(C(=O)O)cn3Cc2ccc(-c3ccc(F)cc3)cc2)C1`, the IC50 on DNA topoisomerase 1 stood at 69.6 µM. Compared with the last molecule, the IC50 is about 1.9-fold higher.

Regarding `CNCCCNc1cc2c(cc1F)c(=O)c(C(=O)O)cn2Cc1ccc(-c2ccccc2)cc1`, the IC50 against DNA topoisomerase 1 amounted to 63.6 µM.

In turn, `CC(c1nc(-c2ccncc2)no1)n1cc(C(=O)O)c(=O)c2cc(F)c(N3CC[C@@H](CN)C3)cc21` (some centres undefined) yielded an inhibition in test [1] of 10%. On DNA topoisomerase 1, this molecule had an IC50 above 200 µM.

`COC(=O)c1cn(Cc2ccc(-c3ccccc3)cc2)c2c(OC)c(N3CC[C@@H](CN)C3)c(F)cc2c1=O` showed an IC50 against DNA topoisomerase 1 of 71.4 µM.

On to `O=C(O)c1cn(Cc2ccc(-n3cccn3)cc2)c2cc(N3CC4CNCC4C3)c(F)cc2c1=O` (centres undefined), for which half-maximal inhibition against DNA topoisomerase 1 (IC50) was put at 173 µM. Compared with the last molecule, the IC50 is about 2.4-fold higher.

As to `COc1c(N2CC[C@@H](CN)C2)c(F)cc2c(=O)c(C(=O)O)cn(Cc3ccc(-c4ccccc4)cc3)c12`, the outcome (in test [3]; in the test with Calf thymus DNA) was inactive. For the same molecule, in test [2], it took 1.9 µM to inhibit growth by half (GI50).

`CNCCCCNc1c(F)cc2c(=O)c(C(=O)O)cn(Cc3ccc(-c4ccccc4)cc3)c2c1OC` came in with an inhibition in test [1] of 10%. The molecule also gave a half-inhibitory concentration (IC50) against DNA topoisomerase 1 above 200 µM.

The molecule `COc1c(N2CC[C@@H](CN)C2)c(F)cc2c(=O)c(C(N)=O)cn(Cc3ccc(-c4ccccc4)cc3)c12` gave an IC50 at DNA topoisomerase 1 of 184 µM.

Molecule `CN[C@@H]1CCN(c2c(F)cc3c(=O)c(C(=O)O)cn(Cc4ccc(-c5ccccc5)cc4)c3c2OC)C1` gave an IC50 on DNA topoisomerase 1 of 57.7 µM.

Regarding `NC[C@@H]1CCN(c2cc3c(cc2F)c(=O)c(C(=O)O)cn3Cc2ccc(-c3ccccc3)cc2)C1`, the outcome (in test [3]; in the test with Calf thymus DNA) was inactive. On DNA topoisomerase 1, this molecule returned an IC50 of 15.6 µM.
